Measurements published in ChEMBL document CHEMBL4811275, “Iodinated 1,2-diacylhydrazines, benzohydrazide-hydrazones and their analogues as dual antimicrobial and cytotoxic agents” (Bioorg Med Chem, 2021).
≈ marks a conversion by molar mass, not a printed value. Calls of active or inactive are those of the source. The rule behind the calls is not given here.

Experiments:
[1] = tested on: HepG2; assay: Cytotoxicity against human HepG2 cells assessed as reduction in cell viability incubated for 24 hrs by cell-titer 96 aqueous one solution cell proliferation assay; assay type: functional, cell-based; settings: HepG2, 24 h
[2] = tested on: Staphylococcus aureus; assay: Antibacterial activity against Staphylococcus aureus ATCC 29213 assessed as reduction in bacterial growth incubated for 48 hrs by broth microdilution method; assay type: functional
In short: (§1)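 Cation-adjusted Mueller-Hinton broth microdilution per EUCAST, modified; compounds from DMSO stocks, final DMSO ≤1% v/v; scale starting from 0.49 µM. Static incubation at 35 ± 2 °C, dark, humidified, read at 24 and 48 h. MIC = lowest concentration with no visible growth by eye; duplicates, parallel readings within one dilution step; growth and medium/DMSO controls included.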

[3] = tested on: Escherichia coli; assay: Antibacterial activity against Escherichia coli ATCC 25922 assessed as reduction in bacterial growth incubated for 48 hrs by broth microdilution method; assay type: functional; in short: as §1
[4] = tested on: Trichophyton interdigitale; assay: Antifungal activity against Trichophyton interdigitale ATCC 9533 assessed as reduction in fungal growth incubated for 120 hrs by broth microdilution method; assay type: functional
In short: (§2)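 Broth microdilution per EUCAST (yeasts and moulds), modified: twofold dilutions from DMSO (final ≤1% v/v) in RPMI-1640 with L-glutamine, 2% glucose, MOPS-buffered pH 7.0; scale from 0.49 µM. Static, dark, humidified, 35 ± 2 °C for 24 and 48 h (Trichophyton interdigitale 72 and 120 h). MIC = complete visible inhibition by eye; duplicates within one dilution step.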

[5] = tested on: Lichtheimia corymbifera; assay: Antifungal activity against Lichtheimia corymbifera CCM 8077 assessed as reduction in fungal growth incubated for 24 hrs by broth microdilution method; assay type: functional; in short: as §2
[6] = tested on: HK-2; assay: Cytotoxicity against human HK-2 cells assessed as reduction in cell viability incubated for 24 hrs by cell-titer 96 aqueous one solution cell proliferation assay; assay type: cell-based; settings: HK-2, 24 h
[7] = tested on: Staphylococcus aureus; assay: Antibacterial activity against methicillin-resistant Staphylococcus aureus ATCC 43300 assessed as reduction in bacterial growth incubated for 48 hrs by broth microdilution method; assay type: functional
In short: (§3)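 EUCAST-based broth microdilution in cation-adjusted Mueller-Hinton broth. DMSO stocks, final DMSO ≤1% v/v, concentration scale starting from 0.49 µM. Static incubation at 35 ± 2 °C, dark and humidified. Run in duplicate, accepted only if parallel MICs differ by at most one dilution step. MIC is the lowest concentration with no visible growth by naked eye.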

[8] = tested on: Lichtheimia corymbifera; assay: Antifungal activity against Lichtheimia corymbifera CCM 8077 assessed as reduction in fungal growth incubated for 48 hrs by broth microdilution method; assay type: functional; in short: as §2
[9] = tested on: Staphylococcus epidermidis; assay: Antibacterial activity against Staphylococcus epidermidis ATCC 12228 assessed as reduction in bacterial growth incubated for 48 hrs by broth microdilution method; assay type: functional; in short: as §1
[10] = Therapeutic index, ratio of IC50 for cytotoxicity against human HepG2 cells to MIC for antifungal activity against Candida albicans ATCC 24443
[11] = tested on: Pichia kudriavzevii; assay: Antifungal activity against Candida krusei ATCC 6258 assessed as reduction in fungal growth incubated for 24 hrs by broth microdilution method; assay type: functional; in short: as §2
[12] = tested on: Trichophyton interdigitale; assay: Antifungal activity against Trichophyton interdigitale ATCC 9533 assessed as reduction in fungal growth incubated for 72 hrs by broth microdilution method; assay type: functional; in short: as §2
[13] = tested on: Candida parapsilosis; assay: Antifungal activity against Candida parapsilosis ATCC 22019 assessed as reduction in fungal growth incubated for 48 hrs by broth microdilution method; assay type: functional; settings: Lodderomyces parapsilosis; in short: as §2
[14] = tested on: Enterococcus faecalis; assay: Antibacterial activity against Enterococcus faecalis ATCC 29212 assessed as reduction in bacterial growth incubated for 48 hrs by broth microdilution method; assay type: functional; in short: as §1
[15] = tested on: Staphylococcus aureus; assay: Antibacterial activity against methicillin-resistant Staphylococcus aureus ATCC 43300 assessed as reduction in bacterial growth incubated for 24 hrs by broth microdilution method; assay type: functional; in short: as §3
[16] = tested on: Staphylococcus epidermidis; assay: Antibacterial activity against Staphylococcus epidermidis ATCC 12228 assessed as reduction in bacterial growth incubated for 24 hrs by broth microdilution method; assay type: functional; in short: as §1
[17] = tested on: Candida albicans; assay: Antifungal activity against Candida albicans ATCC 24443 assessed as reduction in fungal growth incubated for 24 hrs by broth microdilution method; assay type: functional; in short: as §2
[18] = tested on: Pichia kudriavzevii; assay: Antifungal activity against Candida krusei ATCC 6258 assessed as reduction in fungal growth incubated for 48 hrs by broth microdilution method; assay type: functional; in short: as §2
[19] = tested on: Enterococcus faecalis; assay: Antibacterial activity against Enterococcus faecalis ATCC 29212 assessed as reduction in bacterial growth incubated for 24 hrs by broth microdilution method; assay type: functional; in short: as §1
[20] = tested on: Candida parapsilosis; assay: Antifungal activity against Candida parapsilosis ATCC 22019 assessed as reduction in fungal growth incubated for 24 hrs by broth microdilution method; assay type: functional; settings: Lodderomyces parapsilosis; in short: as §2
[21] = tested on: Escherichia coli; assay: Antibacterial activity against Escherichia coli ATCC 25922 assessed as reduction in bacterial growth incubated for 24 hrs by broth microdilution method; assay type: functional; in short: as §1
[22] = tested on: Candida albicans; assay: Antifungal activity against Candida albicans ATCC 24443 assessed as reduction in fungal growth incubated for 48 hrs by broth microdilution method; assay type: functional; in short: as §2
[23] = tested on: Staphylococcus aureus; assay: Antibacterial activity against Staphylococcus aureus ATCC 29213 assessed as reduction in bacterial growth incubated for 24 hrs by broth microdilution method; assay type: functional; in short: as §1
[24] = tested on: Pseudomonas aeruginosa; assay: Antibacterial activity against Pseudomonas aeruginosa ATCC 27853 assessed as reduction in bacterial growth measured for 24 to 48 hrs by broth microdilution method; assay type: functional, organism-based; settings: time 24-48 hrs; in short: as §1
[25] = tested on: Klebsiella pneumoniae; assay: Antibacterial activity against Klebsiella pneumoniae ATCC 10031 assessed as reduction in bacterial growth measured for 24 to 48 hrs by broth microdilution method; assay type: functional, organism-based; settings: time 24-48 hrs; in short: as §1
[26] = tested on: Serratia marcescens; assay: Antibacterial activity against clinical isolate Serratia marcescens assessed as reduction in bacterial growth measured for 24 to 48 hrs by broth microdilution method; assay type: functional, organism-based; settings: time 24-48 hrs; in short: as §1
[27] = tested on: Staphylococcus aureus; assay: Antibacterial activity against methicillin-susceptible Staphylococcus aureus CCM 4223 assessed as reduction in bacterial growth measured for 24 to 48 hrs by broth microdilution method; assay type: functional, organism-based; settings: time 24-48 hrs; in short: as §1
[28] = tested on: HepG2; assay: Antiproliferative activity against human HepG2 cells assessed as increase in caspase 3/7 level at 100 uM incubated for 24 hrs by Caspase-glo reagent based microplate reader analysis relative to control; assay type: functional
In short: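 HepG2 cells seeded at 15 000/well, compounds diluted in complete MEM, 24 h at 37 °C, 5% CO2; untreated vehicle controls. Caspase-Glo 3/7 reagent added, shaken 350 rpm at room temperature 60 min in dark, luminescence read. Expressed as fold of untreated control; triplicate wells, mean ± SD with n = 6.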

Compound | IC50 [1] [µM] | MIC [2] [µM] | MIC [3] [µM] | IC50 [6] [µM] | MIC [7] [µM] | MIC [9] [µM] | MIC [14] [µM] | MIC [15] [µM] | MIC [16] [µM] | MIC [19] [µM] | MIC [21] [µM] | MIC [23] [µM] | other results
O=C(N/N=C/c1cc(I)cc(I)c1O)c1ccc([N+](=O)[O-])cc1 | 24.7 | 62.5 (≈ 33.6 µg/mL) | > 125 | 26.8 | 62.5 (≈ 33.6 µg/mL) | 62.5 (≈ 33.6 µg/mL) | 125 (≈ 67.1 µg/mL) | 31.2 (≈ 16.8 µg/mL) | 31.2 (≈ 16.8 µg/mL) | 62.5 (≈ 33.6 µg/mL) | > 125 | 31.2 (≈ 16.8 µg/mL) | MIC [4]: 15.6 µM (≈ 8.39 µg/mL); MIC [5]: 31.2 µM (≈ 16.8 µg/mL); MIC [8]: 62.5 µM (≈ 33.6 µg/mL); Ratio [10]: 13.1; MIC [11]: 62.5 µM (≈ 33.6 µg/mL); MIC [12]: 3.9 µM (≈ 2.09 µg/mL); MIC [13]: > 125 µM; MIC [17]: 1.95 µM (≈ 1.05 µg/mL); MIC [18]: > 125 µM; MIC [20]: > 125 µM; MIC [22]: 7.81 µM (≈ 4.19 µg/mL)
O=C(N/N=C/c1cc(I)cc(I)c1O)c1ccc(O)cc1 | 19.2 | 62.5 (≈ 31.8 µg/mL) | 250 (≈ 127 µg/mL) |  | 62.5 (≈ 31.8 µg/mL) | 125 (≈ 63.5 µg/mL) | 250 (≈ 127 µg/mL) | 62.5 (≈ 31.8 µg/mL) | 62.5 (≈ 31.8 µg/mL) | 250 (≈ 127 µg/mL) | 250 (≈ 127 µg/mL) | 31.2 (≈ 15.9 µg/mL) | Activity [24]: inactive; Activity [25]: inactive; Activity [26]: inactive; Activity [27]: Active
CC(C)(C)c1ccc(C(=O)N/N=C/c2cc(I)c(O)c(I)c2)cc1 | 45.9 | 125 (≈ 68.5 µg/mL) | > 500 | > 250 | 250 (≈ 137 µg/mL) | 250 (≈ 137 µg/mL) | 500 (≈ 274 µg/mL) | 125 (≈ 68.5 µg/mL) | 125 (≈ 68.5 µg/mL) | 250 (≈ 137 µg/mL) | > 500 | 125 (≈ 68.5 µg/mL) | 
O=C(N/N=C/c1cc(I)cc(I)c1O)c1ccc(C(F)(F)F)cc1 | 11.7 | 31.2 (≈ 17.5 µg/mL) | > 250 | 49.9 | 31.2 (≈ 17.5 µg/mL) | 31.2 (≈ 17.5 µg/mL) | 31.2 (≈ 17.5 µg/mL) | 31.2 (≈ 17.5 µg/mL) | 31.2 (≈ 17.5 µg/mL) | 31.2 (≈ 17.5 µg/mL) | > 250 | 31.2 (≈ 17.5 µg/mL) | fold change (FC) [28]: 1.37
